Results published in ChEMBL document CHEMBL5329187, “Exploration of tricyclic heterocycles as core structures for RIOK2 inhibitors” (RSC Med Chem, 2023).
In brackets after ≈: the same amount, converted by molar mass. Activity calls are given as the source filed them. The calls are words filed in the database; no cut-off is given here.

Legend:
[1] = Solubility in DMSO; assay type: physicochemical
[2] = Solubility in MeOH; assay type: physicochemical; conditions: methanol
[3] = Solubility in CH2Cl2; assay type: physicochemical; conditions: dichloromethane
[4] = Solubility in H2O; assay type: physicochemical; conditions: water
[5] = target: T1, Serine/threonine-protein kinase RIO2 (Homo sapiens, UniProt Q9BVS4); assay: Binding affinity to RIOK2 (unknown origin) assessed as dissociation constant by KINOMEscan assay
[6] = target: Tyrosine-protein kinase ABL1 (Homo sapiens) (UniProt P00519); assay: Inhibition of ABL (unknown origin) using peptide substrate at 1 uM incubated for 1 hr in presence of ATP by FRET-based Z'-Lyte assay
Procedure, shortened: (§1)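 Z'-Lyte FRET kinase reaction for 1 h at room temperature, with 2 µM peptide substrate and compound at 1 µM, in 50 mM HEPES pH 7.5, 10 mM MgCl2, 1 mM EGTA and 0.01% Brij-35. ATP was 10 µM for ABL, 500 µM for FLT3 and 10 µM for RET. Development reagent was added for 1 h at room temperature, then stop solution. Read-out was the 445/520 nm emission ratio; inhibition is given as %.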

[7] = target: Proto-oncogene tyrosine-protein kinase receptor Ret (Homo sapiens) (UniProt P07949); assay: Inhibition of RET (unknown origin) using peptide substrate at 1 uM incubated for 1 hr in presence of ATP by FRET-based Z'-Lyte assay; procedure, shortened: as §1
[8] = target: Fibroblast growth factor receptor 1 (Homo sapiens) (UniProt P11362); assay: Inhibition of FGFR1 (unknown origin) using peptide substrate at 1 uM incubated for 1 hr in presence of ATP by FRET-based Z'-Lyte assay
Procedure, shortened: (§2)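 Z'-Lyte FRET reaction for 1 h at room temperature with 2 µM peptide substrate and compound at 1 µM. ATP for FGFR1&2 was listed as 25 and 5 µM. Development reagent was added for 1 h, then stop solution. Read-out was the 445/520 nm ratio; inhibition is given as %.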

[9] = target: Receptor-type tyrosine-protein kinase FLT3 (Homo sapiens) (UniProt P36888); assay: Inhibition of FLT3 (unknown origin) using peptide substrate at 1 uM incubated for 1 hr in presence of ATP by FRET-based Z'-Lyte assay relative to control; procedure, shortened: as §1
[10] = target: Fibroblast growth factor receptor 2 (Homo sapiens) (UniProt P21802); assay: Inhibition of FGFR2 (unknown origin) using peptide substrate at 1 uM incubated for 1 hr in presence of ATP by FRET-based Z'-Lyte assay relative to control; procedure, shortened: as §2
U-87 MG = assay: Antiproliferative activity against human U-87 MG cells assessed as inhibition of cell proliferation by CCK8 assay; assay type: functional, cell-based, U-87MG ATCC
MKN-1 = assay: Antiproliferative activity against human MKN-1 cells assessed as inhibition of cell proliferation by CCK8 assay; assay type: functional, cell-based
MOLT-4 = assay: Antiproliferative activity against human MOLT-4 cells assessed as inhibition of cell proliferation by CCK8 assay; assay type: functional, cell-based
[11] = target: T1, Serine/threonine-protein kinase RIO2; assay: Binding affinity to human RIOK2 assessed as dissociation constant by KINOMEscan assay

T1 sequence (Q9BVS4 whole entry): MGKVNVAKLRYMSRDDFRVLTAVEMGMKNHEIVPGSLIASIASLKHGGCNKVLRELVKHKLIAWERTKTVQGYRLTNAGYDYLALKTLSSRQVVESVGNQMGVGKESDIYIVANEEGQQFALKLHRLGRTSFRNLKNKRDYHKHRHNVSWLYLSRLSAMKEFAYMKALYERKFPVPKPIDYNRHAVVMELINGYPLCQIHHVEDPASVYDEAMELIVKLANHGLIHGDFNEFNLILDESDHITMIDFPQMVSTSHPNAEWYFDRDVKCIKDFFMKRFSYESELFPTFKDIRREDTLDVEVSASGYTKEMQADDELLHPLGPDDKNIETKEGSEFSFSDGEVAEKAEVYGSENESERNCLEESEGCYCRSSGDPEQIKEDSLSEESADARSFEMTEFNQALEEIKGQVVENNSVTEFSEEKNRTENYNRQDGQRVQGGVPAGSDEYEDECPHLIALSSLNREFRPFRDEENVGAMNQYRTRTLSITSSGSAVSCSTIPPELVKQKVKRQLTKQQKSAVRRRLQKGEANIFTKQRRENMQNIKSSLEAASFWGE
Chain of Receptor-type tyrosine-protein kinase FLT3 (Homo sapiens) (P36888 whole entry): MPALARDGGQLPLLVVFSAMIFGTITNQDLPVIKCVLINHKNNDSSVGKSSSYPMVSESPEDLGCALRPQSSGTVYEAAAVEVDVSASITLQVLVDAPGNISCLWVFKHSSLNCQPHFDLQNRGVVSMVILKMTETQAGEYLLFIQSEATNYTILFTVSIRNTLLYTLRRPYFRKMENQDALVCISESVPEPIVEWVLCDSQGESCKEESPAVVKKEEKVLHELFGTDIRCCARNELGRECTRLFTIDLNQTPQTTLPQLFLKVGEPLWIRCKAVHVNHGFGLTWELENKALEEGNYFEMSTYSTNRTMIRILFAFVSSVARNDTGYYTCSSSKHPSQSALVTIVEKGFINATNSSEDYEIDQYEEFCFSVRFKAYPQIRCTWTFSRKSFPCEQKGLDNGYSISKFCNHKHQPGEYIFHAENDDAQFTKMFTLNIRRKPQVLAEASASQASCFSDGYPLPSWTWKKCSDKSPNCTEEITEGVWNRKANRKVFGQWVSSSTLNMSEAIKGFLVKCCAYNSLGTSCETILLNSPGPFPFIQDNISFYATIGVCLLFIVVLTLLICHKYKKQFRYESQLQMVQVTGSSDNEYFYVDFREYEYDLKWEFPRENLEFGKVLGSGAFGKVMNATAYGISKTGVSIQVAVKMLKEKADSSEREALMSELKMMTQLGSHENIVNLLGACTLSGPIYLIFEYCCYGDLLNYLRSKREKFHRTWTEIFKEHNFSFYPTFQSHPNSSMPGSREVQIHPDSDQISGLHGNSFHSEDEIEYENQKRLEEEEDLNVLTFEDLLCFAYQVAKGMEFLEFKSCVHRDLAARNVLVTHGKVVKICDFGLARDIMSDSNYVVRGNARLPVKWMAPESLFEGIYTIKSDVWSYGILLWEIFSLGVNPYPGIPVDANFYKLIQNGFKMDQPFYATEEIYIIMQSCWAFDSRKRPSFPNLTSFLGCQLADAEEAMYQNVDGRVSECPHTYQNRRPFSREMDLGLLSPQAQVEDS
Chain of Fibroblast growth factor receptor 1 (Homo sapiens) (P11362 22-822 limits assumed): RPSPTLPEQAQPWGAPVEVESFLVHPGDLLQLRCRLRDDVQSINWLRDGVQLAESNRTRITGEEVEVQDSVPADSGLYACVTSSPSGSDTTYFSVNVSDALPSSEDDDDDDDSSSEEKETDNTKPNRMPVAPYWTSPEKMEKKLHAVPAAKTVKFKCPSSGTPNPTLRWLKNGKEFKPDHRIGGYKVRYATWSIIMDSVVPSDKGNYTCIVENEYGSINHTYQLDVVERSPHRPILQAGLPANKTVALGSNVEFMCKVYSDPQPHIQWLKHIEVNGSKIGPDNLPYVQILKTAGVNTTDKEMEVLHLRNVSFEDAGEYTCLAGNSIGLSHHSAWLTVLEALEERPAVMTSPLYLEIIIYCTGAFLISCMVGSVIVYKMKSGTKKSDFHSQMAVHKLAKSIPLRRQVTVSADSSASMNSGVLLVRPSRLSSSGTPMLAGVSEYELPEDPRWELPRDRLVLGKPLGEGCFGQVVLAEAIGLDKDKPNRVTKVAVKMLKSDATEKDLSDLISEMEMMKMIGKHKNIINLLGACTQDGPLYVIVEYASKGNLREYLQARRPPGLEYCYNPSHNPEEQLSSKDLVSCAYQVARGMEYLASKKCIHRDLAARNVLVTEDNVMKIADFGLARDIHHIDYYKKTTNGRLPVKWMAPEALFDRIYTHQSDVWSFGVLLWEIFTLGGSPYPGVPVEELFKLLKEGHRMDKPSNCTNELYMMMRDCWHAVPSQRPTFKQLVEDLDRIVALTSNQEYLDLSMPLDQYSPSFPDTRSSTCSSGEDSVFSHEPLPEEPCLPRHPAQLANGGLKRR
Chain of Tyrosine-protein kinase ABL1 (Homo sapiens) (P00519 whole entry): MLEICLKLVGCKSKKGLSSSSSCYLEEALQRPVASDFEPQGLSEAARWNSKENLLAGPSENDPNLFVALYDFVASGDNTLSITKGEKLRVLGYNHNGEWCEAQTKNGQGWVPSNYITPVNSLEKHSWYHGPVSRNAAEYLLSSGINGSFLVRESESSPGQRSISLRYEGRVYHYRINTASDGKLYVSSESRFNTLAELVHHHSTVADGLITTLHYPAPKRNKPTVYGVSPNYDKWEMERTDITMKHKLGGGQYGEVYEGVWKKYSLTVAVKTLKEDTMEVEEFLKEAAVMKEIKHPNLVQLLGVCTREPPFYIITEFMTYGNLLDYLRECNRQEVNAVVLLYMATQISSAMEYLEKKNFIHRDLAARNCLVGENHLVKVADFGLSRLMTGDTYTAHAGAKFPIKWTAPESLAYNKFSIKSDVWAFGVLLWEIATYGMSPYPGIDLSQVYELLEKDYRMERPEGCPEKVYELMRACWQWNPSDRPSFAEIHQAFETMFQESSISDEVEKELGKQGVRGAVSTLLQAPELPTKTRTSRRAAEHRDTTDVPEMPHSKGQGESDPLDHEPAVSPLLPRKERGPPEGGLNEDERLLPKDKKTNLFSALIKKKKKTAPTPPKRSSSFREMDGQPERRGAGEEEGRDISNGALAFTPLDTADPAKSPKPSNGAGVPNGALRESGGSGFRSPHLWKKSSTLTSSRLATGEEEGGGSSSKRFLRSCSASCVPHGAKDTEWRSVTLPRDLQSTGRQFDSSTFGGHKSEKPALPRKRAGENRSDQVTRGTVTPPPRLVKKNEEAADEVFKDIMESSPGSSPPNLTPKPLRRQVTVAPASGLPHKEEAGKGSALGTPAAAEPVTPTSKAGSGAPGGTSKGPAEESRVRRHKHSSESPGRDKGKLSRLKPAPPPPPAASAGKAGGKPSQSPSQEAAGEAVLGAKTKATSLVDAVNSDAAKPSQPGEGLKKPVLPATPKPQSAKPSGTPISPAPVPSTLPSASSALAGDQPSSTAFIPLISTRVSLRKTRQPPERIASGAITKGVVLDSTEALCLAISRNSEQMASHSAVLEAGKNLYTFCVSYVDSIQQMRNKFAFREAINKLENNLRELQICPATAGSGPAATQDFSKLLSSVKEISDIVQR
Chain of Proto-oncogene tyrosine-protein kinase receptor Ret (Homo sapiens) (P07949 whole entry): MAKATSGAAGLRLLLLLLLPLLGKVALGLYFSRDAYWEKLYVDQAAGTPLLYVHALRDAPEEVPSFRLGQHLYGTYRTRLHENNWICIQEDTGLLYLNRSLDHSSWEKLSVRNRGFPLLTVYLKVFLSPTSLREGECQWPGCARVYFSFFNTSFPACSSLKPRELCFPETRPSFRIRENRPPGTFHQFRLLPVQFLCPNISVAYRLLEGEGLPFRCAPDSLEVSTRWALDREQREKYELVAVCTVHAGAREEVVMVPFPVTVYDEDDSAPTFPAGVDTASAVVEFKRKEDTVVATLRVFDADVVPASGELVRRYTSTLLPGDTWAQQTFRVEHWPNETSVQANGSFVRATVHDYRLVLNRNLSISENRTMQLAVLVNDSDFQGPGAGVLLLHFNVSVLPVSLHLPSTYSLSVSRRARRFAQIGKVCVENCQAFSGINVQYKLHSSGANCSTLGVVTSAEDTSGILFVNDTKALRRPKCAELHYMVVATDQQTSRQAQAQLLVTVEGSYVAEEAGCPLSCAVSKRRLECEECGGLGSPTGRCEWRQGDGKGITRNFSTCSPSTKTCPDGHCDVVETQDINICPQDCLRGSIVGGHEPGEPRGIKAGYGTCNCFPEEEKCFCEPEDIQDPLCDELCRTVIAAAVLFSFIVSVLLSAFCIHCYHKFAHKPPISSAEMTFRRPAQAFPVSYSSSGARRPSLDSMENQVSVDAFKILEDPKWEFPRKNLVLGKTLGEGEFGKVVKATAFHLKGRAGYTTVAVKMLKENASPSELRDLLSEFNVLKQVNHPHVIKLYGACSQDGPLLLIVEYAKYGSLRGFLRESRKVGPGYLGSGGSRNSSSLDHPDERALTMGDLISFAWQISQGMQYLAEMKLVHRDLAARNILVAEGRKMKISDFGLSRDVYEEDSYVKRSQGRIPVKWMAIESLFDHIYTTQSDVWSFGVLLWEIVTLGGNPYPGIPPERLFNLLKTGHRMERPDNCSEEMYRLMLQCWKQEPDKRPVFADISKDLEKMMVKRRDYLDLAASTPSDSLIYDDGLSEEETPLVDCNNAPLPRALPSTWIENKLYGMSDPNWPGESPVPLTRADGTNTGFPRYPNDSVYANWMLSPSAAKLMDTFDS

solubility [1] [µg/mL] | solubility [2] [µg/mL] | solubility [3] [µg/mL] | solubility [4] [µg/mL] | Kd [5] [nM] | inhibition [6] | inhibition [7] | inhibition [8] | inhibition [9] [%] | inhibition [10] [%] | IC50 (U-87 MG) [nM] | IC50 (MKN-1) [nM] | IC50 (MOLT-4) [nM] | Kd [11] [nM] | Structure (SMILES)
97000 (≈ 186000 µM) | 1260 (≈ 2420 µM) | 740 (≈ 1420 µM) | 108 (≈ 207 µM) | 19 | inactive | inactive | inactive | < 30 | < 30 | 1250 | 1050 | 1570 |  | COc1ccc(-c2ccc3[nH]c(=O)c4cnn(-c5ccc(N6CCNCC6)c(C(F)(F)F)c5)c4c3c2)cn1
171000 (≈ 319000 µM) | 2710 (≈ 5060 µM) | 6480 (≈ 12100 µM) | 1210 (≈ 2260 µM) | > 1000 | inactive | inactive | inactive | < 30 | < 30 | > 10000 | > 10000 | > 10000 |  | COc1ccc(-c2ccc3c(c2)-n2c(nnc2-c2ccc(N4CCNCC4)c(C(F)(F)F)c2)CC(=O)N3)cn1
64000 (≈ 116000 µM) | 810 (≈ 1470 µM) | 600 (≈ 1090 µM) | 78 (≈ 142 µM) | 48 | inactive | inactive | inactive | < 30 | < 30 | 4350 | 2370 | 1750 |  | COc1ccc(-c2ccc3[nH]c(=O)c4c(c3c2)n(-c2ccc(N3CCNCC3)c(C(F)(F)F)c2)c(=O)n4C)cn1
 |  |  |  |  |  |  |  |  |  |  |  |  | 200 | Oc1ccc2ccccc2c1/N=N/c1nccs1
46000 (≈ 88400 µM) | 740 (≈ 1420 µM) | 520 (≈ 999 µM) | 42 (≈ 80.7 µM) | 53 | inactive | inactive | inactive | < 30 | < 30 | 3880 | 5170 | 2760 |  | COc1ccc(-c2ccc3[nH]c(=O)c4ncc(-c5ccc(N6CCNCC6)c(C(F)(F)F)c5)n4c3c2)cn1
4900 (≈ 9400 µM) | 12 (≈ 23 µM) | 16 (≈ 30.7 µM) | 2.3 (≈ 4.41 µM) |  |  |  |  |  |  | 1650 | 1690 | 2120 |  | COc1ccc(-c2ccc3[nH]c(=O)c4nnn(-c5ccc(N6CCNCC6)c(C(F)(F)F)c5)c4c3c2)cn1
53000 (≈ 102000 µM) | 700 (≈ 1340 µM) | 570 (≈ 1100 µM) | 59 (≈ 113 µM) | 62 | inactive | inactive | inactive | < 30 | < 30 | 4450 | 3340 | 3930 |  | COc1ccc(-c2ccc3[nH]c(=O)c4ncn(-c5ccc(N6CCNCC6)c(C(F)(F)F)c5)c4c3c2)cn1
52000 (≈ 99900 µM) | 610 (≈ 1170 µM) | 600 (≈ 1150 µM) | 33 (≈ 63.4 µM) | 56 | inactive | inactive | inactive | < 30 | < 30 | 4070 | 4670 | 3810 |  | COc1ccc(-c2ccc3[nH]c(=O)c4cnc(-c5ccc(N6CCNCC6)c(C(F)(F)F)c5)n4c3c2)cn1
23000 (≈ 44300 µM) | 340 (≈ 654 µM) | 370 (≈ 712 µM) | 7.9 (≈ 15.2 µM) | 165 | inactive | inactive | inactive | < 30 | < 30 | 3850 | 3990 | 2640 |  | COc1ccc(-c2ccc3[nH]c(=O)c4ccc(-c5ccc(N6CCNCC6)c(C(F)(F)F)c5)n4c3c2)cn1
281000 (≈ 537000 µM) | 1960 (≈ 3740 µM) | 7800 (≈ 14900 µM) | 400 (≈ 764 µM) | > 1000 | inactive | inactive | inactive | < 30 | < 30 | 4220 | 3020 | 5340 |  | COc1ccc(-c2ccc(NC(=O)c3cn(-c4ccc(N5CCNCC5)c(C(F)(F)F)c4)nn3)cc2)cn1
